In ChEMBL document CHEMBL1124805 (J Med Chem, 1990):

How the values were obtained:
[1] = biological target: D(1A) dopamine receptor (Rattus norvegicus, UniProt P18901); experiment: Binding affinity at rat striatal Dopamine receptor D1 using [3H]- SCH-23390 radioligand
[2] = biological target: Dopamine receptor (Bos taurus, UniProt Q95136+P20288); experiment: Agonistic activity against calf striatal Dopamine receptor using [3H]- ADTN radioligand; format: functional
Method in brief: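 Calf striatal membranes incubated with the dopamine agonist radioligand (±)-[3H]ADTN at 0.5 nM for 60 min at 25 °C.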

[3] = biological target: D(2) dopamine receptor (Rattus norvegicus, UniProt P61169); experiment: Binding affinity at rat striatal Dopamine receptor D2 using [3H]- piperone radioligand
[4] = biological target: Dopamine receptors; D1 & D2 (Rattus norvegicus) (UniProt P18901+P61169); experiment: Ratio of binding affinity of D2 to binding affinity of D1; format: protein assay

Sequence of D(1A) dopamine receptor (P18901 whole entry): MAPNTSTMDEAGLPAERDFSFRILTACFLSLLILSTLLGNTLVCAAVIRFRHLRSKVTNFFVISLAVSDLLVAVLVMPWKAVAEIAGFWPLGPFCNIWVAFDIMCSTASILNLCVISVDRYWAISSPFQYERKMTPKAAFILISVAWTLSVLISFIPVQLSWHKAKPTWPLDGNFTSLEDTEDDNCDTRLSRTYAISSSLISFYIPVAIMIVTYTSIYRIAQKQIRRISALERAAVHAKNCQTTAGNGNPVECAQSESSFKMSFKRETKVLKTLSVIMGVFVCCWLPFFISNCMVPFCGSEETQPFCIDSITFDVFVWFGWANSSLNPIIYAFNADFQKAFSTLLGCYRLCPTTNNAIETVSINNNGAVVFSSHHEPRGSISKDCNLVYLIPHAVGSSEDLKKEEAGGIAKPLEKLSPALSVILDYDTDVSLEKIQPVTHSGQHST
Sequence of D(2) dopamine receptor (P61169 whole entry): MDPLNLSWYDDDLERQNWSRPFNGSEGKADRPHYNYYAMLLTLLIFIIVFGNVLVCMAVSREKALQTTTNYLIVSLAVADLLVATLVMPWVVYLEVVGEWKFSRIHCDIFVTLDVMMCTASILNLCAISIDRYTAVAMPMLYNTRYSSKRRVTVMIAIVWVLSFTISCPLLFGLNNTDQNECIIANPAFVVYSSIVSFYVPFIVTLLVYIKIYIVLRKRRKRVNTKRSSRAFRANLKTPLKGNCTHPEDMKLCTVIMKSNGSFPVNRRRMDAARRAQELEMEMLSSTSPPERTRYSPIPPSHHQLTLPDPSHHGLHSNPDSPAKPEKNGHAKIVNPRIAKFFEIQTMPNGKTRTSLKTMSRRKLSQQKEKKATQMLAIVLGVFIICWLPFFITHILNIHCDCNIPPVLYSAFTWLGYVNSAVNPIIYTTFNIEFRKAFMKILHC

Row | Compound | Ki [1] | Ki [2] | Ki [3] | Potency ratio [4]
1 | CCCN1CCc2cc(O)cc3c2[C@H]1Cc1ccc(O)c(O)c1-3 | 915 nM | 1.15 nM | 0.053 nM | 17300
2 | COc1cc2c3c(c1)-c1c(ccc(O)c1O)C[C@H]3N(C)CC2 | < 10000 nM | 16.4 nM | 1.12 nM | > 9000
3 | CCCN1CCc2cc(OC)cc3c2[C@H]1Cc1ccc(O)c(O)c1-3 | 1780 nM | 3.84 nM | 0.17 nM | 10500
4 | CN1CCc2cc(Br)cc3c2[C@H]1Cc1ccc(O)c(O)c1-3 | 106 nM |  | 17.7 nM | 6
5 | COc1cc2c3c(c1)-c1c(ccc(O)c1O)C[C@@H]3N(C)CC2 | < 10000 nM | 162 nM | 34.7 nM | > 300
6 | CN1CCc2cc(Cl)cc3c2[C@H]1Cc1ccc(O)c(O)c1-3 | 74.5 nM |  | 22.3 nM | 3.3
